Results from ChEMBL document CHEMBL1134236, “Anti-MRSA cephems. Part 1: C-3 substituted thiopyridinium derivatives” (Bioorg Med Chem Lett, 2001).
In brackets after ≈: the same amount, converted by molar mass.

Legend:
Staphylococcus aureus [1] = assay: Minimum inhibitory concentration against methicillin-resistant Staphylococcus aureus (MRSA) A27223; type: functional
Summary of the method: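 Broth microdilution per NCCLS in Mueller-Hinton broth with 2% NaCl. Inoculum about 5×10⁵ CFU/mL, incubated at 35 °C for 24 h. MIC is the lowest drug concentration that inhibits all visible growth.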

Streptococcus pyogenes = assay: Minimum inhibitory concentration against Streptococcus pyogenes Todd Hewitt A9604; type: functional
Summary of the method: (§1)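 Broth dilution MIC under standard NCCLS-recommended conditions. The MIC was read as the lowest drug concentration giving no visible growth. Where the line states it, 50% calf serum was added.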

Enterococcus faecium [2] = assay: Minimum inhibitory concentration against Enterococcus faecium Amp. R. Vanco. S A28156; type: functional; summary of the method: as §1
Staphylococcus aureus [3] = assay: Minimum inhibitory concentration against Staphylococcus aureus / Hetero MR A27217; type: functional
Summary of the method: (§2)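 Broth MIC under NCCLS standard conditions in Mueller-Hinton broth plus 2% NaCl. Inoculum was about 5×10⁵ CFU/mL, incubated at 35 °C for 24 h. The endpoint was the lowest drug concentration inhibiting all visible growth. Where the line states it, 50% calf serum was added.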

Staphylococcus aureus [4] = assay: Minimum inhibitory concentration against Staphylococcus aureus / Homo MR A27295; type: functional; summary of the method: as §2
Staphylococcus aureus [5] = assay: Dose required for protective activity against methicillin-resistant Staphylococcus aureus (MRSA) A27223 in mouse following i.m. administration.; details: im, read-out: PD50
[6] = test system: Staphylococcus haemolyticus; assay: Minimum inhibitory concentration against Staphylococcus haemolyticus / Homo MR A27229; type: functional; summary of the method: as §1
Staphylococcus aureus [7] = assay: Minimum inhibitory concentration against Staphylococcus aureus / MR. P- A27225; type: functional; summary of the method: as §2
Enterococcus faecalis [8] = assay: Minimum inhibitory concentration against Enterococcus faecalis A20688 with 50% calf serum; type: functional; summary of the method: as §1
Staphylococcus aureus [9] = assay: Minimum inhibitory concentration against Staphylococcus aureus / Hetero MR A27218; type: functional; summary of the method: as §2
Enterococcus faecalis [10] = assay: Minimum inhibitory concentration against Enterococcus faecalis A20688; type: functional; summary of the method: as §1
[11] = test system: Staphylococcus epidermidis; assay: Minimum inhibitory concentration against Staphylococcus epidermidis A24548; type: functional; summary of the method: as §1
Staphylococcus aureus [12] = assay: Minimum inhibitory concentration against Staphylococcus aureus / + 50% calf serum A27223; type: functional; summary of the method: as §2
[13] = test system: Staphylococcus epidermidis; assay: Minimum inhibitory concentration against Staphylococcus epidermidis / Imipenem A27368; type: functional; summary of the method: as §1
[14] = test system: Staphylococcus haemolyticus; assay: Minimum inhibitory concentration against Staphylococcus haemolyticus A21638; type: functional; summary of the method: as §1
Staphylococcus aureus [15] = assay: Minimum inhibitory concentration against methicillin-resistant Staphylococcus aureus (MRSA) A27223 in the presence of 50% calf serum.; type: functional
Summary of the method: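 NCCLS broth MIC in Mueller-Hinton broth with 2% NaCl plus 50% calf serum. Inoculum about 5×10⁵ CFU/mL, incubated at 35 °C for 24 h. Read as the lowest concentration with no visible growth.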

Staphylococcus aureus [16] = assay: Minimum inhibitory concentration against Staphylococcus aureus / Pen.+ A9606; type: functional; summary of the method: as §1
Streptococcus pneumoniae [17] = assay: Minimum inhibitory concentration against penicillin resistant Streptococcus pneumoniae A28272; type: functional
Enterococcus faecium [18] = assay: Minimum inhibitory concentration against Enterococcus faecium A24885; type: functional; summary of the method: as §1
Staphylococcus aureus [19] = assay: Minimum inhibitory concentration against Staphylococcus aureus / Homo MR A27621; type: functional; summary of the method: as §2
Staphylococcus aureus [20] = assay: Minimum inhibitory concentration against Staphylococcus aureus / Homo MR A27223; type: functional; summary of the method: as §2
[21] = test system: Staphylococcus epidermidis; assay: Minimum inhibitory concentration against Staphylococcus epidermidis / MR A25783; type: functional; summary of the method: as §1
Staphylococcus aureus [22] = assay: Minimum inhibitory concentration against Staphylococcus aureus A20241 /MS/Pen.; type: functional; summary of the method: as §1
Staphylococcus aureus [23] = assay: Minimum inhibitory concentration against Staphylococcus aureus A9606 with 50% calf serum; type: functional; summary of the method: as §1
Streptococcus pneumoniae [24] = assay: Minimum inhibitory concentration against Streptococcus pneumoniae / Pen.I A27881; type: functional; summary of the method: as §1
Staphylococcus aureus [25] = assay: Minimum inhibitory concentration against Staphylococcus aureus A27218 with 50% calf serum; type: functional; summary of the method: as §2
Staphylococcus aureus [26] = assay: Minimum inhibitory concentration against Staphylococcus aureus / Pen.- A9497; type: functional; summary of the method: as §1
Staphylococcus aureus [27] = assay: Minimum inhibitory concentration against Staphylococcus aureus / Homo MR A27226; type: functional; summary of the method: as §2
[28] = Concentration required for the inhibitory activity against PBP2a
Staphylococcus aureus [29] = assay: Concentration required for 90% inhibitory activity against methicillin-resistant Staphylococcus aureus; type: functional
Summary of the method: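 Panel of 58 MRSA strains tested by NCCLS broth method in Mueller-Hinton broth with 2% NaCl. Inoculum about 5×10⁵ CFU/mL, 35 °C for 24 h. MICs read as no visible growth, and MIC90 derived across the panel.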

Row | SMILES | MIC (Streptococcus pyogenes) [µg/mL] | MIC (Enterococcus faecium [2]) [µg/mL] | MIC (Staphylococcus aureus [3]) [µg/mL] | MIC (Staphylococcus aureus [4]) [µg/mL] | ED50 (Staphylococcus aureus [5]) [mg/kg] | MIC [6] [µg/mL] | MIC (Staphylococcus aureus [7]) [µg/mL] | MIC (Enterococcus faecalis [8]) [µg/mL] | MIC (Staphylococcus aureus [9]) [µg/mL] | MIC (Enterococcus faecalis [10]) [µg/mL] | MIC [11] [µg/mL] | MIC (Staphylococcus aureus [12]) [µg/mL] | MIC [13] [µg/mL] | MIC [14] [µg/mL] | MIC (Staphylococcus aureus [15]) [µg/mL] | MIC (Staphylococcus aureus [16]) [µg/mL] | MIC (Streptococcus pneumoniae [17]) [µg/mL] | MIC (Enterococcus faecium [18]) [µg/mL] | MIC (Staphylococcus aureus [19]) [µg/mL] | MIC (Staphylococcus aureus [1]) [µg/mL] | other results
1 | Cc1cc(SCC2=C(C(=O)O)N3C(=O)[C@@H](NC(=O)CSc4cc(Cl)ccc4Cl)[C@H]3SC2)cc(CCC(=O)O)[n+]1CCCN.O=C(O)C(F)(F)F.O=C([O-])C(F)(F)F | 0.0005 | 64 | 0.5 | 2 | 2.5 | 2 | 0.5 | 4 | 0.5 | 0.5 | 0.03 | 4 | 0.5 | 0.125 | 4 | 0.125 | 0.25 | 2 | 1 | – | MIC (Staphylococcus aureus [1]; Staphylococcus aureus, read-out: MIC): 1 µg/mL; MIC (Staphylococcus aureus [20]): 1 µg/mL; MIC [21]: 0.25 µg/mL; MIC (Staphylococcus aureus [22]): 0.25 µg/mL; MIC (Staphylococcus aureus [23]): 0.25 µg/mL; MIC (Streptococcus pneumoniae [24]): 0.06 µg/mL; MIC (Staphylococcus aureus [25]): 1 µg/mL; MIC (Staphylococcus aureus [26]): 0.007 µg/mL; MIC (Staphylococcus aureus [27]): 0.5 µg/mL
2 | C=CCCc1cc(SCC2=C(C(=O)[O-])N3C(=O)[C@@H](NC(=O)CSc4cc(Cl)ccc4Cl)[C@H]3SC2)cc(C)[n+]1CC[C@@H](O)C(=O)O | – | – | – | – | 19.2 | – | – | – | – | – | – | – | – | – | 8 | – | – | – | – | 4 (≈ 5.61 µM) | –
3 | NCCC[n+]1ccc(SCC2=C(C(=O)O)N3C(=O)[C@@H](NC(=O)CSc4cc(Cl)ccc4Cl)[C@H]3SC2)cc1CCCC(=O)O.O=C(O)C(F)(F)F.O=C([O-])C(F)(F)F | 0.0005 | 32 | 0.25 | 1 | 5.1 | 1 | 0.5 | 1 | 0.5 | 0.25 | 0.015 | 2 | 0.125 | 0.03 | 4 | 0.06 | 0.06 | 1 | 0.5 | 0.5 | IC50 [28]: 3.4 µM; MIC90 (Staphylococcus aureus [29]): 4 µg/mL; MIC (Staphylococcus aureus [20]): 0.5 µg/mL; MIC [21]: 0.03 µg/mL; MIC (Staphylococcus aureus [22]): 0.06 µg/mL; MIC (Staphylococcus aureus [23]): 0.25 µg/mL; MIC (Streptococcus pneumoniae [24]): 0.007 µg/mL; MIC (Staphylococcus aureus [25]): 0.5 µg/mL; MIC (Staphylococcus aureus [26]): 0.001 µg/mL; MIC (Staphylococcus aureus [27]): 0.25 µg/mL
4 | CSCCC[n+]1c(C)cc(SCC2=C(C(=O)[O-])N3C(=O)[C@@H](NC(=O)CSc4cc(Cl)ccc4Cl)[C@H]3SC2)cc1CCC(=O)O | – | – | – | – | > 25 | – | – | – | – | – | – | – | – | – | 4 | – | – | – | – | 2 (≈ 2.79 µM) | –
5 | NCCC[n+]1ccc(SCC2=C(C(=O)O)N3C(=O)[C@@H](NC(=O)CSc4cc(Cl)ccc4Cl)[C@H]3SC2)cc1CCC(=O)O.O=C(O)C(F)(F)F.O=C([O-])C(F)(F)F | 0.003 | 64 | 0.5 | 4 | 2.1 | 2 | 1 | 1 | 0.5 | 0.5 | 0.03 | 2 | 0.25 | 0.06 | 2 | 0.125 | 0.06 | 2 | 1 | 2 | MIC (Staphylococcus aureus [20]): 2 µg/mL; MIC [21]: 0.25 µg/mL; MIC (Staphylococcus aureus [22]): 0.125 µg/mL; MIC (Staphylococcus aureus [23]): 0.125 µg/mL; MIC (Streptococcus pneumoniae [24]): 0.003 µg/mL; MIC (Staphylococcus aureus [25]): 1 µg/mL; MIC (Staphylococcus aureus [26]): 0.007 µg/mL; MIC (Staphylococcus aureus [27]): 1 µg/mL
6 | NC(CCC[n+]1ccc(SCC2=C(C(=O)[O-])N3C(=O)[C@@H](NC(=O)CSc4cc(Cl)ccc4Cl)[C@H]3SC2)cc1)C(=O)O (stereo partly drawn) | – | – | – | – | 4.1 | – | – | – | – | – | – | – | – | – | 4 | – | – | – | – | 1 (≈ 1.52 µM) | IC50 [28]: 2.8 µM; MIC90 (Staphylococcus aureus [29]): 3.5 µg/mL (≈ 5.32 µM)
7 | Cc1cc(SCC2=C(C(=O)[O-])N3C(=O)[C@@H](NC(=O)CSc4cc(Cl)ccc4Cl)[C@H]3SC2)cc(CCC(=O)O)[n+]1C[C@@H](O)[C@H](O)[C@@H](O)C(O)O | – | – | – | – | > 20 | – | – | – | – | – | – | – | – | – | 16 | – | – | – | – | 8 (≈ 10.3 µM) | –
8 | Cl.NCCC[n+]1ccc(SCC2=C(C(=O)O)N3C(=O)[C@@H](NC(=O)CSc4cc(Cl)ccc4Cl)[C@H]3SC2)cc1.[Cl-] | – | – | – | – | 1.4 | – | – | – | – | – | – | – | – | – | 2 | – | – | – | – | 0.125 | IC50 [28]: 1.2 µM; MIC90 (Staphylococcus aureus [29]): 2 µg/mL
9 | Cc1cc(SCC2=C(C(=O)[O-])N3C(=O)[C@@H](NC(=O)CSc4cc(Cl)ccc4Cl)[C@H]3SC2)cc(CCC(=O)O)[n+]1-c1cccc(O)c1 | – | – | – | – | > 25 | – | – | – | – | – | – | – | – | – | 8 | – | – | – | – | 4 (≈ 5.55 µM) | –
